The record followed here is ChEMBL document CHEMBL1157779, “Merging the structural motifs of functionalized amino acids and alpha-aminoamides: compounds with significant anticonvulsant activities” (J Med Chem, 2010).

For series [1], the system named is Mus musculus. As to the kind of experiment: Anticonvulsant activity in ip dosed albino mouse assessed as inhibition of maximal electroshock-induced seizures after […]. The format is functional. In general terms: Protection in the maximal electroshock model is a classic sign of anticonvulsant action.
Series [2] deals with Mus musculus. Nature of the series: Anticonvulsant activity in ip dosed albino mouse assessed as protection against 6 Hz electric shock-induced seizures after […]. It counts as functional.
Series [3] is filed under the species Mus musculus. Nature of the series: Protective index, ratio of TD50 for albino mouse to anticonvulsant ED50 for albino mouse. The format is functional.
The test system of series [4] is Rattus norvegicus. Nature of the series: Anticonvulsant activity in po dosed Sprague-Dawley albino rat assessed as inhibition of maximal electroshock-induced seizures after 0.5 hrs. The format is functional.
In series [5] the test system is Rattus norvegicus. Nature of the series: Behavioral toxicity in po dosed Sprague-Dawley albino rat after 0.5 hrs. The conditions noted are these: in vivo. The format is organism-based. In a few lines: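 Oral dosing in male albino Sprague-Dawley rats with behavioral toxicity observation at set times after dosing, doses up to 500 mg/kg.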
The species named for series [6] is Rattus norvegicus. Nature of the series: Protective index, ratio of TD50 for Sprague-Dawley albino rat to anticonvulsant ED50 for Sprague-Dawley albino rat. It counts as functional. In a few lines:
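Rat, oral: behavioral-toxicity TD50 divided by MES ED50, both in mg/kg.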

Series [7] concerns Mus musculus. Nature of the series: Anticonvulsant activity in albino mouse assessed as protection against subcutaneous metrazole-induced seizures up to 300 mg/kg, ip after 0.5 hrs. The format is functional, organism-based. Set-up: dose 300 mg/kg. The method, boiled down:
(§1)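 Male albino Carworth Farms No. 1 mice dosed ip under NIH Anticonvulsant Screening Program; subcutaneous Metrazol seizure challenge at 0.5 and 4 h after doses up to 300 mg/kg.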

In series [8] the test system is Mus musculus. As to the kind of experiment: Anticonvulsant activity in albino mouse assessed as protection against subcutaneous metrazole-induced seizures up to 300 mg/kg, ip after 4 hrs. The format is functional, organism-based. Set-up: dose 300 mg/kg. In a few lines:
as §1

For series [9], the system named is Rattus norvegicus. Nature of the series: Antiallodynic activity in Sprague-Dawley albino rat sciatic nerve ligation model of neuropathic pain assessed as fold attenuation of mechanical allodynia at 12 mg/kg, ip after 1 hr relative to control. It counts as functional. The conditions noted are these: route intraperitoneal. The method, boiled down: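 Male albino Sprague-Dawley rats; sciatic nerve ligated on right side, sham exposure on left; after 7 d recovery, animals on wire mesh platform, 30–60 min acclimation. Baseline 50% paw withdrawal threshold by calibrated von Frey fibres held 6 s, stepping down after a positive response; threshold re-measured after 12 mg/kg ip at time-to-peak effect in MES test.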

Series [10] concerns Mus musculus. As to the kind of experiment: Antiinflammatory activity in albino mouse assessed as reduction in formalin-induced acute inflammation at 15 mg/kg, ip relative to control. Details: scale not given: the % may be the effect or the level left. Conditions: route intraperitoneal. It counts as functional. The method, boiled down: (§2)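 Male albino mice, 16 per trial (8 given vehicle ip, 8 given 15 mg/kg ip); 0.5% formalin injected into hind paw; paw-licking time recorded in 2 min intervals for 45 min; acute and late (inflammatory) phases expressed as percent of control.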

The subject of series [11] is Mus musculus. Nature of the series: Antiinflammatory activity in albino mouse assessed as reduction in formalin-induced late inflammation at 15 mg/kg, ip relative to control. Details: scale not given: the % may be the effect or the level left. The format is functional. Conditions: route intraperitoneal. The method, boiled down:
as §2

Active and inactive are the calls of the source. A value given as a limit tells only on which side of the number the result lay.

With `COC[C@@H](NC(C)=O)C(=O)NCc1ccc(OCc2cccc(F)c2)cc1`, the 50% effective dose (ED50) turned out to be 13 mg/kg with Mus musculus [1], 10 mg/kg with Mus musculus [2] and 14 mg/kg in the series on Rattus norvegicus [4]. The entries for the “Ratio TD50/ED50” value in the series listed under Mus musculus [3] and in the series filed under Rattus norvegicus [6] were 2 and >36, respectively. Further, in the series on Rattus norvegicus [5], the TD50 is > 500 mg/kg. The outcome with Mus musculus [7] and in the series with Mus musculus [8] was inactive. Moreover, the “fold change (FC)” value in the series on Rattus norvegicus [9] was 11.2. The Activity in the series on Mus musculus [10] turned out to be 35%; in the series with Mus musculus [11], 44%.

As a reminder, the ED50 is the dose that gives a 50% effect, or the effect in half of the subjects. The term TD50 denotes the 50% point of the dose-response relation for the toxic effect studied.
